13 compounds from ChEMBL document CHEMBL1131635 (J Med Chem, 1998) can be followed below.

For this assay, the target named is T1, Phosphoglycerate kinase (Saccharomyces cerevisiae S288c, UniProt P00560).
T1 sequence (P00560 whole entry): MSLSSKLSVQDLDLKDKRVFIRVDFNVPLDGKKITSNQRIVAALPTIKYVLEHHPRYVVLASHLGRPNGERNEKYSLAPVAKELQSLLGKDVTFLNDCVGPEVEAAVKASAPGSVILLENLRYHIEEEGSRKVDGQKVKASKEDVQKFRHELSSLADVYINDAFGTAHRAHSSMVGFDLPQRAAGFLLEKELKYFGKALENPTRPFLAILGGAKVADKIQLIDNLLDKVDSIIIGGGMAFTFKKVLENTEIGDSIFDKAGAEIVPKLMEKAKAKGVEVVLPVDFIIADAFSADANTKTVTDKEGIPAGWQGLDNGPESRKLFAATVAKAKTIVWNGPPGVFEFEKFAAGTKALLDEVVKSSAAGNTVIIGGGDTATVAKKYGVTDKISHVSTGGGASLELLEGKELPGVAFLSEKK
The experiment in a line: Dissociation constant of phosphoglycerate kinase (PGK) at pH (3.0-11.0) was determined. The gist of the method: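 Free bisphosphonic acids in stirred solution were titrated from pH 11 down to pH 3 by controlled addition of 0.1 M HCl using an autotitrator with a combined glass electrode. The titration curves were plotted over pH 3–11, and successive pKa values of the phosphonic acid groups were calculated from the experimental data.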

For orientation: Kd means the constant that tells how readily two partners part at equilibrium. A low value points to tighter binding. `O=C(CCCP(=O)(O)O)C(F)(F)P(=O)(O)O` displayed a Kd of 76 µM.
The compound `O=C(CCC(F)(F)P(=O)(O)O)C(F)(F)P(=O)(O)O` came in with a Kd of 5 µM. This Kd lies about 15-fold lower than the previous one.
The compound `O=C(CCCP(=O)(O)O)CP(=O)(O)O` registered a dissociation constant Kd of 19 µM.
To `O=P(O)(O)CCCCCCP(=O)(O)O` belongs 2130 µM.
As for `O=C(CCP(=O)(O)O)C(F)(F)P(=O)(O)O`, the dissociation constant (Kd) turned out to be 3 µM.
To `O=C(CP(=O)(O)O)NCCP(=O)(O)O` belongs 675 µM.
To `O=C(CP(=O)(O)O)NCC(F)(F)P(=O)(O)O` belongs 2 µM.
As for `O=P(O)(O)C(F)(F)COCC(F)(F)P(=O)(O)O`, the equilibrium dissociation constant (Kd) was 265 µM.
In turn, `O=P(O)(O)C(F)(F)CCCCC(F)(F)P(=O)(O)O` displayed a Kd of 1000 µM. This Kd is about 3.8-fold higher than that of the compound before.
The compound `O=C(CCP(=O)(O)O)CP(=O)(O)O` returned a dissociation constant (Kd) of 2 µM.
To `O=P(O)(O)C(F)(F)C(O)(O)C(F)(F)P(=O)(O)O` belongs 72 µM; to `O=P(O)(O)CCCCC(F)(F)P(=O)(O)O`, 4 µM.
The compound `O=C(NCCP(=O)(O)O)C(F)(F)P(=O)(O)O` showed a Kd of 6 µM.
